The list is not random: actives were taken first. Their share in the collection is about 4.1%.
Apaf-1 inh: inhibitors of human Apaf-1 apoptosome, primary screen, biochemical, DEVD-Rh110 fluorescence, uHTS. Apoptotic protease-activating factor 1 (Homo sapiens), O14727. reconstituted apoptosome caspase-3 activity. inhibition, % at 20 µM. actives 0.71% (n = 330,000). AID 489030, 2010; active = inhibition of at least 40% at 20 µM;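 also: plate controls were DMSO wells for no effect and DEVD-CHO caspase inhibitor wells for full effect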
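Medium: Hepes buffer, pH 7.5 / System: biochemical Apaf-1 apoptosome reconstitution / Measured by: Rh110 fluorescence, excitation 480 nm, emission 540 nm / Times: compound with Apaf-1, dATP, procaspase-3 30 min, then 50 min reaction, room temperature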
XBP1 UPR activ: activators of adaptive XBP1 UPR arm, primary screen, cell-based, CHO-XBP1 luciferase reporter, luminescence, uHTS; IRE1-XBP1 UPR activation; percent of tunicamycin response, DMSO as zero; activation, % at 20 µM; actives 0.33% (n = 330,000);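 active = versus positive control, 20 µM dose yields 30% or more activation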;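 also: 100% = tunicamycin at 10 µg/mL and 0% = DMSO only wells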
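Material: CHO-XBP1 cells stably carrying IRE1-XBP1-driven luciferase reporter | Medium: F12 with 10% serum | Compound dosing: 20 µM single concentration, DMSO 1% | Incubation: Overnight seeding at 37 °C, 6 h compound treatment at 37 °C | Detection: Steady-Glo luminescence read | Read-out basis: % activation of reporter signal versus tunicamycin and DMSO controls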
Mdm2-MdmX inh: inhibitors of human Mdm2-MdmX association, primary screen, cell-based, luminescence, split luciferase, SaOS-2, uHTS. inhibition, % at 8 µM. Protein Mdm4 (Homo sapiens) + E3 ubiquitin-protein ligase Mdm2 (Homo sapiens), …. actives 3% (n = 330,000). AID 485346, 2010. SaOS-2 split-luciferase Mdm2/MdmX complementation;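 active = inhibition of at least 50% at 8 µM in the primary screen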
CHOP UPR activ: activators of apoptotic CHOP UPR arm, primary screen, cell-based, CHO-CHOP luciferase reporter, luminescence, uHTS; UPR activation; percent of tunicamycin response over DMSO baseline; activation, % at 10 µM; actives 0.34% (n = 330,000);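 active = at 10 µM dose, activation of 40% or more, normalized to positive control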;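 also: 100% = tunicamycin at 10 µg/mL and 0% = DMSO alone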
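System: CHO-CHOP luciferase reporter cell line; amount: 500 cells/well; buffer or medium: F12 medium containing 10% fetal bovine serum; incubation: 6 h compound exposure at 37 °C after overnight seeding; measured by: luciferase luminescence after 10 min with Steady-Glo reagent; evaluation: % reporter activation, DMSO baseline versus tunicamycin full activation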
UBC13 inh: UBC13 polyubiquitin chain formation inhibitors, primary screen, biochemical, TR-FRET, uHTS; actives 0.47% (n = 330,000); AID 485273, 2010; Ubiquitin-conjugating enzyme E2 N (Homo sapiens), P61088; inhibition, % at 20 µM; in the data active = inhibition above about 45%, passing the limit was not always enough
Target sequence (P61088 whole entry, looked up): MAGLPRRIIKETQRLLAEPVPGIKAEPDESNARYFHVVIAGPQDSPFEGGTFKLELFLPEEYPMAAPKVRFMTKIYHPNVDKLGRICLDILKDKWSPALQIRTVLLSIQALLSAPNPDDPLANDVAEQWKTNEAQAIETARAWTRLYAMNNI
Mdm2-MdmX conf: Mdm2-MdmX complex disruptors, retested hits, confirmation, luminescence, single concentration. actives 55% (n = 10,000). inhibition, % at 8 µM. shares compounds with Mdm2-MdmX inh. Mdm2-MdmX binding, luminescent assay; in the data active = inhibition above about 40%
Full FLuc ctr: full-length luciferase signal inhibition, confirmation, counter-screen for Mdm2/MdmX interaction inhibitor project, cell-based, single concentration, SaOS-2 | shares compounds with Mdm2-MdmX inh | SaOS-2 full-length luciferase counterscreen, luminescence | inhibition, % at 8 µM | actives 77% (n = 6,200) | AID 504607, 2011;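 active = mean inhibition at 8 µM reaching about 37%, which flags the compound as non-specific, limit read from the data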;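 also: p53-null SaOS-2 cells with luciferase driven by a doxycycline-inducible promoter; compound on cells about two nights before reading with doxycycline added after day one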
* = called active by the depositor.

Results for Cn1c(=O)c2c(ncn2CCCc2ccccc2)n(C)c1=O ?
Apaf-1 inh: 7.3; XBP1 UPR activ: 0.7; Mdm2-MdmX inh: 16.7; CHOP UPR activ: -0.2; UBC13 inh: -0.3

How did CCCNC(=O)C1(CC2CC(c3ccccc3)=NO2)CCN(C(=O)C2(C)CC2)CC1 (configuration not stated) do in these assays?
Apaf-1 inh: -1.1; XBP1 UPR activ: 0.3; Mdm2-MdmX inh: 11.3; CHOP UPR activ: 0.5; UBC13 inh: 1.2

What do the screens show for `CCOc1ccc(/C=N/Nc2ccc(Cl)nn2)c(O)c1`?
Apaf-1 inh: 1.2; XBP1 UPR activ: -2.0; Mdm2-MdmX inh: 54.3*; CHOP UPR activ: 4.6; UBC13 inh: -14.0; Mdm2-MdmX conf: 38.4; Full FLuc ctr: 57.8*

How did CCNc1nc(NC(C)C)nc(Oc2ccc(OCCOc3ccccc3)nn2)n1 do in these assays?
Apaf-1 inh: -7.5; XBP1 UPR activ: -2.0; Mdm2-MdmX inh: 50.7*; CHOP UPR activ: -1.2; UBC13 inh: 2.4; Mdm2-MdmX conf: 11.3

Results for COc1ccc(NC2CCCN(C(=O)c3ccccc3C(F)(F)F)C2)cc1 (configuration not stated) ?
Apaf-1 inh: 13.9; XBP1 UPR activ: -3.0; Mdm2-MdmX inh: -1.5; CHOP UPR activ: 2.1; UBC13 inh: 2.7

Results for Cn1cccc1C(NC(=O)c1ccccc1)C(Cl)(Cl)Cl (configuration not stated) ?
Apaf-1 inh: 7.1; XBP1 UPR activ: -2.8; Mdm2-MdmX inh: 7.3; CHOP UPR activ: 0.5; UBC13 inh: 9.1

What do the screens show for `Cc1ccc(NC(=O)CCl)cc1S(=O)(=O)N1CCCCCC1`?
Apaf-1 inh: 6.7; XBP1 UPR activ: -4.4; Mdm2-MdmX inh: 97.2*; CHOP UPR activ: 34.4; UBC13 inh: -7.2; Mdm2-MdmX conf: 26.1

What do the screens show for `O=C(N/N=C/c1ccc(O)cc1)c1ccc(COc2cc(Cl)ccc2Cl)o1`?
Apaf-1 inh: -8.9; XBP1 UPR activ: 14.5; Mdm2-MdmX inh: 60.8*; CHOP UPR activ: 0.0; UBC13 inh: 8.5; Mdm2-MdmX conf: 23.9

Results for CC1CCN(c2ccccc2NC(=S)NC(=O)C(C)(C)C)CC1 ?
Apaf-1 inh: 20.7; XBP1 UPR activ: 0.5; Mdm2-MdmX inh: 4.9; CHOP UPR activ: -0.9; UBC13 inh: -11.5

How did CCC/C=N/Nc1nnc(Cc2ccc(OC)c(OC)c2)c(=O)[nH]1 do in these assays?
Apaf-1 inh: 2.3; XBP1 UPR activ: 5.8; Mdm2-MdmX inh: 9.1; CHOP UPR activ: 0.0; UBC13 inh: 1.3

Results for CC1CCCCC1N(C)C1CCN(C(=O)CNC(=O)/C=C/c2cccc(Cl)c2)CC1 (configuration not stated) ?
Apaf-1 inh: -0.4; XBP1 UPR activ: -6.8; Mdm2-MdmX inh: 53.4*; CHOP UPR activ: -0.7; UBC13 inh: 3.9; Mdm2-MdmX conf: 51.8*; Full FLuc ctr: 91.7*

Results for O=C(NC(=S)Nc1cccc(Cl)c1N1CCCCC1)c1ccc2c(c1)OCCO2 ?
Apaf-1 inh: -0.6; XBP1 UPR activ: 1.2; Mdm2-MdmX inh: 61.4*; CHOP UPR activ: 0.7; UBC13 inh: 0.1; Mdm2-MdmX conf: 63.0*; Full FLuc ctr: 56.7*

What do the screens show for `Cc1ccc2ccccc2c1NC(=O)c1ccco1`?
Apaf-1 inh: 3.0; XBP1 UPR activ: -2.0; Mdm2-MdmX inh: -2.7; CHOP UPR activ: -1.2; UBC13 inh: 5.1

What do the screens show for `O=C(Nc1cccc(-c2csc(Nc3cccc(C(F)(F)F)c3)n2)c1)c1cc([N+](=O)[O-])cc(C(F)(F)F)c1`?
Apaf-1 inh: -12.3; XBP1 UPR activ: 9.2; Mdm2-MdmX inh: 63.8*; CHOP UPR activ: 24.2; UBC13 inh: -30.7; Mdm2-MdmX conf: 5.0

Results for O=S(=O)(c1ccc(Cl)c(NC(=S)N/N=C/c2c(F)cccc2F)c1)N1CCOCC1 ?
Apaf-1 inh: 9.9; XBP1 UPR activ: 1.0; Mdm2-MdmX inh: 50.4*; CHOP UPR activ: 8.5; UBC13 inh: -13.1; Mdm2-MdmX conf: 12.2

What do the screens show for `O=C(CCN1C(=O)/C(=C/c2ccccc2Cl)SC1=S)Nc1cccnc1`?
Apaf-1 inh: 25.8; XBP1 UPR activ: -5.2; Mdm2-MdmX inh: 12.1; CHOP UPR activ: 1.6; UBC13 inh: 22.9

What do the screens show for `O=C(CCn1c(=S)oc2ccccc21)Nc1cccc(O)c1`?
Apaf-1 inh: 4.4; XBP1 UPR activ: 0.6; Mdm2-MdmX inh: 4.8; CHOP UPR activ: -0.4; UBC13 inh: -9.0

What do the screens show for `COc1cccc(-c2ccc3ncnc(NCc4cccnc4)c3c2)c1`?
Apaf-1 inh: 10.1; XBP1 UPR activ: 0.1; Mdm2-MdmX inh: 68.5*; CHOP UPR activ: -0.3; UBC13 inh: 6.6; Mdm2-MdmX conf: 48.4*; Full FLuc ctr: 22.6

What do the screens show for `CC(=O)c1c(C)[nH]c(C(=O)OCC(=O)NNC(=O)c2ccc([N+](=O)[O-])cc2)c1C`?
Apaf-1 inh: -2.4; XBP1 UPR activ: 0.1; Mdm2-MdmX inh: 13.3; CHOP UPR activ: 0.4; UBC13 inh: 17.3

What do the screens show for `CCOC(=O)c1ccc(N2C(=O)C(C)=C(C)C2=O)cc1`?
Apaf-1 inh: 5.0; XBP1 UPR activ: 2.9; Mdm2-MdmX inh: 62.4*; CHOP UPR activ: 0.1; UBC13 inh: -5.0; Mdm2-MdmX conf: 7.7

What do the screens show for `O=C(CNc1cccc2ccccc12)N/N=C/c1ccc[nH]1`?
Apaf-1 inh: 14.7; XBP1 UPR activ: 0.5; Mdm2-MdmX inh: -11.0; CHOP UPR activ: 4.1; UBC13 inh: 2.2

What do the screens show for `O=C(CSc1cccc2cccnc12)N/N=C/c1cccc(O)c1`?
Apaf-1 inh: 0.2; XBP1 UPR activ: 0.9; Mdm2-MdmX inh: 15.0; CHOP UPR activ: 3.2; UBC13 inh: 18.5

Results for Cc1cc(C)c(Cn2c(=O)n(CCCC(=O)NCc3ccco3)c(=O)c3sccc32)c(C)c1 ?
Apaf-1 inh: 0.4; XBP1 UPR activ: 5.0; Mdm2-MdmX inh: 51.3*; CHOP UPR activ: 3.7; UBC13 inh: -7.7; Mdm2-MdmX conf: 40.5*; Full FLuc ctr: 80.1*
